Compound activity from PubChem BioAssay.
Rows were chosen to be rich in hits. Some 1.8% of all compounds tested hit in one or more screens of this group.
M4 antag = CHRM4 antagonism in calcium assay; P08173; CHO-hM4 cells, ACh EC80, Fluo-8 calcium fluorescence; inhibition, % at 3 µM; 0.73% of 360,000 active;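 active = inhibition above its plate's cutoff, the mean inhibition of sample wells plus 3 SD, cut at about 27% in these data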;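 also: 0% = acetylcholine EC80 with DMSO and 100% = DMSO without agonist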
Target sequence (P08173 whole entry, looked up): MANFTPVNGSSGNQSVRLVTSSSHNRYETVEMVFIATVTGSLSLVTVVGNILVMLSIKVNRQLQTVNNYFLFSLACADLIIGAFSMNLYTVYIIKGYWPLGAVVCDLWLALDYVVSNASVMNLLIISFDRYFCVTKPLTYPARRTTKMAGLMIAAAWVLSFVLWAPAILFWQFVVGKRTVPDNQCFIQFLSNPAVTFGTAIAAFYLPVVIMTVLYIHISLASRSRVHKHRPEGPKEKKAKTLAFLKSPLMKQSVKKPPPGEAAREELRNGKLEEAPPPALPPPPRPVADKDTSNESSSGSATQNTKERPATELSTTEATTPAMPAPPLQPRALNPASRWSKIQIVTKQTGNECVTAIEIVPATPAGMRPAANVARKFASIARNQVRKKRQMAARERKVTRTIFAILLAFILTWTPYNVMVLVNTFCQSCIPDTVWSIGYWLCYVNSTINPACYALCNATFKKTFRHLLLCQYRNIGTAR
CHRM4 agonist = CHRM4 agonism in calcium assay. activation, % at 3 µM. AID 624127. CHO-K1 hM4/Gqi5, Fluo-8 calcium fluorescence; vehicle 0%, full acetylcholine response 100%. P08173. 0.14% of 360,000 active;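 active = activation above the run mean over all test wells plus 3 SD, cut at about 32% in these data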;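 also: peak over basal fluorescence ratio per well then scaled between controls; 0% = DMSO wells and 100% = acetylcholine at EC100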
CHRM5 PAM = positive allosteric modulators of human muscarinic M5 receptor; activation, % at 3 µM; AID 624038; CHO-K1 hM5, Fluo-8 calcium, ACh EC20 PAM; 0% = ACh EC20, 100% = ACh EC100; P08912; 0.3% of 360,000 active;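 active = activation above the run cutoff, the mean activation of all test compounds plus 3 SD, cut at about 18% in these data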
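Assay system: CHO-K1 hM5 cells. Also added: acetylcholine at EC20 concentration, added after compound. Dosing: 3 µM, single dose. Times: compound preincubation 140 s before EC20 acetylcholine addition. Signal: Fluo-8 calcium fluorescence. Measure: % activation relative to EC20 and EC100 ACh responses. Repeats: singlicate, one well per test compound.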
CHRM5 antagonist = blocks acetylcholine activation of human M5 receptor; P08912; CHO-hM5 cells, Fluo-8 calcium fluorescence, ACh EC80; inhibition, % at 3 µM; 0.59% of 360,000 active; AID 624040;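 active = inhibition above a per-plate cutoff, the mean of that plate's test compounds plus 3 SD, cut at about 27% in these data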;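 also: 0% = acetylcholine EC80 with DMSO and 100% = DMSO without agonist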
CHRM4 PAM = potentiates acetylcholine response at human M4 receptor; CHO-K1 hM4/Gqi5, Fluo-8 calcium fluorescence, ACh EC20; 0% = ACh EC20, 100% = maximal ACh; activation, % at 3 µM; 0.4% of 360,000 active; AID 624126;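 active = activation above its plate's cutoff, the mean activation of sample wells plus 3 SD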
M5 ag = agonists of human muscarinic M5 receptor (CHRM5); P08912; CHO-K1 hM5 cells, Fluo-8 calcium fluorescence; 0% DMSO wells, 100% maximal acetylcholine response; activation, % at 3 µM; 0.19% of 360,000 active; AID 624037;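 active = activation above the run's mean over test compounds plus 3 SD, cut at about 23% in these data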;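 also: signal is peak over basal fluorescence ratio across the kinetic read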
* hit, by the source's call.

SMILES	M4 antag	CHRM4 agonist	CHRM5 PAM	CHRM5 antagonist	CHRM4 PAM	M5 ag
Cc1nc(-c2cc(-c3nc(-c4ccc(C(C)(C)C)cc4)no3)no2)cs1	28*	7	-12	15	-21	2
CC[C@]12c3[nH]c4ccc(OC)cc4c3CCN1C(=O)C(CC(=O)NCCc1ccccn1)C[C@@H]2C(=O)N1CCN(C(=O)c2ccco2)CC1 (some centres not stated)	-15	0	2	-10	-2	1
CC12CC3CC(C)(C1)CC(C(=O)Nc1nncs1)(C3)C2	-14	-1	-2	5	6	0
COc1cc(/C=N/NC(=O)CN(Cc2ccco2)S(=O)(=O)c2ccccc2)ccc1O	-9	7	-7	-5	-2	-2
CCN(CC)c1ccc(/C=N/Nc2nn[nH]n2)cc1	-5	0	19*	-11	0	2
Cc1cc(C(=O)N/N=C/c2c(C)[nH]n(-c3ccccc3)c2=O)n[nH]1	-2	0	19*	-15	7	-4
O=C(NCc1ccco1)c1nnc(Cc2ccc(Cl)cc2)o1	39*	-2	1	1	-6	-2
CCCc1nc2sc3c(=O)n(N)cnc3c2c2c1CCCC2	-8	1	21*	-4	12	1
O=C(Nc1ccc(Cl)c([N+](=O)[O-])c1)C(Sc1ccccc1)c1ccccc1 (configuration not stated)	26	7	-19	30*	-28	0
CCCc1nnc(NC(=O)c2ccncc2)s1	2	0	-2	-3	0	2
CC(=O)Nc1ccc(C=NN=C2c3ccccc3-c3ccccc32)cc1	4	2	11	-9	18*	3
O=C(/C=C/c1cccs1)c1ccco1	-6	1	4	-9	4	3
COC(=O)c1ccc(CNC(=O)/C=C/[C@H]2O[C@@H](n3cc(C)c(=O)[nH]c3=O)C[C@@H]2O)cc1	-12	1	1	-4	4	1
CC(=O)c1ccc(NS(=O)(=O)c2cccc(C(=O)Nc3ccccc3C(=O)O)c2)cc1	-21	-1	11	-7	14*	6
Cc1c(O)c(S(=O)c2ccccc2)c(=O)n(-c2ccccc2)c1-c1ccccc1 (configuration not stated)	2	0	-3	0	-3	1
CCN(CC)CC(=O)Nc1c(C)cc(C(C)(C)C)cc1C	-7	0	-7	-2	0	-4
COc1cccc(C(=O)OCCN2CCCCC2)c1	1	1	2	30*	2	-7
COC(=O)CCCCC(=O)OC	3	2	-5	6	6	1
O=C(NCc1ccncc1)c1cccc(Cn2cc(Br)cn2)c1	82*	1	-13	-2	-22	-11
O=C(Cc1ccc(Cl)cc1Cl)Nc1ccncc1	5	13	-6	10	-1	2
Cc1cc2c(c(=O)n1CC1CCCO1)C(c1ccc3c(c1)OCO3)C(C#N)=C(N)O2 (configuration not stated)	2	0	8	-2	15	-2
CC(=O)NC(=O)NC1OC(=O)C(Cl)=C1Cl (configuration not stated)	-15	1	0	1	17*	-3
C[C@@H](O)Cc1cn(CC(=O)NCCCCCCCCCCC(=O)N2CCNCC2)nn1	4	1	5	5	5	-3
Clc1ccccc1OCc1nnc(-c2ccccc2Br)o1	9	0	-2	1	-1	-3
O=C(c1ccc(Cl)c([N+](=O)[O-])c1)N(c1ccccn1)c1ccccn1	-1	0	20*	9	7	0
SMILES	M4 antag	CHRM4 agonist	CHRM5 PAM	CHRM5 antagonist	CHRM4 PAM	M5 ag
Cc1c(C(=O)N2CCCC(C)(C(=O)NS(=O)(=O)C3CC3)C2)oc2ccccc12 (configuration not stated)	-6	-1	-5	5	7	-1
COc1ccc(-c2nc3c(Cl)cc(C(F)(F)F)cn3c2Cc2cccc(F)c2)cc1OC	6	2	2	2	18	4
O=[N+]([O-])c1ccccc1S(=O)(=O)N1CCN(C2CCN(Cc3ccccc3)CC2)CC1	29*	1	-11	16	-14	-9
C/C(=N/OC(=O)c1c(-c2ccccc2Cl)noc1C)c1cnccn1	34*	4	-33	4	-21	-15
CC(=O)N1c2ccccc2Oc2cc3ccccc3cc21	2	-1	-6	2	-1	-6
COC(=O)CCCCCN1C(=O)NC(C2CC2)C(C(=O)OCc2ccccc2)=C1C (configuration not stated)	16	16	-31	29*	-6	4
c1ccc2cc(OCCCn3ccnc3)ccc2c1	7	8	-3	11	-16	-8
N#C/C(=C\c1ccccn1)c1nc2ccccc2s1	18	20	-20	17	-10	44*
COc1ccc(CNC(=O)c2sc(=O)n(Cc3ccc(-c4ccccc4)cc3)c2C)cc1OC	-1	21	-24	30*	-4	8
OC(CC#CCN1CCCCC1)(c1ccccc1)c1ccccc1	44*	2	-30	26	-18	-19
COc1ccc(NC2=CC(c3cccc(OC)c3)N(c3ccc(OC)cc3)C2=O)cc1 (configuration not stated)	24	2	-8	50*	0	7
COc1ccccc1N(C)S(=O)(=O)c1ccc(C(=O)N(C)Cc2ccc(Cl)s2)cc1	-5	13	-11	14	2	-2
C=CCNC(=O)CSc1nnc(-c2ccccn2)n1Cc1ccccc1	2	1	22*	-4	11	-3
CN1CCN(c2ncnc3c2ncn3[C@H]2CN(Cc3ccc(F)cc3)C[C@@H](CO)O2)CC1	5	1	-3	8	0	0
Cc1ccc(NC(=O)C2=C(c3ccccc3)S(=O)(=O)CCS2(=O)=O)cc1	39*	5	-2	10	2	-5
OC[C@@H]1CN(Cc2ccccc2)C[C@H](n2cnc3c(NCc4ccncc4)ncnc32)O1	-5	5	0	2	20*	0
CC(=O)Nc1c(O)nc(SCC(=O)N2CCCCC2)[nH]c1=O	-7	1	5	-3	23*	1
CCCCN1C(=O)/C(=C/C=C2\Oc3ccccc3N2CC)SC1=S	22	20	-8	25	-10	48*
